# An excerpt weighted towards active compounds, which were near 10% of everything screened.
# Diaphorase act: counter-screen for diaphorase-based assays: diaphorase activators and chemical reducers. Diaphorase/resazurin coupled assay, resorufin fluorescence, 16 min; stronger effect = higher value; 1 = vehicle wells, 0 = NADH-free wells. activation factor at 20 µM. 0.005% of 190,000 active;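 active = diaphorase activity raised at least twofold by the compound at 20 µM; inactive = activation factor below 2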
#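 Material: Clostridium kluyveri diaphorase, purified enzyme; Quantity: enzyme 0.07 U/mL final; Medium: HEPES pH 7.4 buffer with MgCl2 and Tween 20; Dosing: single compound dose of 20 µM, 1% DMSO final; Schedule: 16 min reaction at room temperature; Measured by: red resorufin fluorescence at 544/590 nm excitation/emission.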
# PMI act satM6P: activators of human phosphomannose isomerase at near-saturating mannose 6-phosphate | P34949 | coupled PMI enzyme assay, resazurin fluorescence, 20 min; stronger effect = higher value; 1 = untreated enzyme, 0 = substrate-free blank | activation factor at 20 µM | 0.34% of 190,000 active;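 active = activation factor of 2 or more at 20 µM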
# Target sequence (P34949 whole entry, looked up): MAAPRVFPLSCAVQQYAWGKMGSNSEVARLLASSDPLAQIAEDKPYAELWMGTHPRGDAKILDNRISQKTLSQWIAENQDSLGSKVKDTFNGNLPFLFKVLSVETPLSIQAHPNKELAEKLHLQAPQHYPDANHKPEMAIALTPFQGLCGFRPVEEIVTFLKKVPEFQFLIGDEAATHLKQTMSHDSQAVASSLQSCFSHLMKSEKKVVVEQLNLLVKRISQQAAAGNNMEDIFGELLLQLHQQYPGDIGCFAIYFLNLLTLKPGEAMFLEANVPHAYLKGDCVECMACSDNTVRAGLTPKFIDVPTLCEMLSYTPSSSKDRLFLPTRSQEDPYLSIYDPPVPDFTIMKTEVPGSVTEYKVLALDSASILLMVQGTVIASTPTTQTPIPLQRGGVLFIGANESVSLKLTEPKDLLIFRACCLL
#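 test system = human PMI in coupled enzyme assay | medium = HEPES-buffered pH 7.4 with magnesium and detergent | also added = 1.0 mM mannose-6-phosphate substrate with 0.22 mM NADP+ | compound = 20 µM single dose | times = 20 min incubation at room temperature | measured by = resorufin fluorescence (Ex 544/Em 590 nm) from resazurin via diaphorase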
# L major viab: Leishmania major promastigote growth inhibition; inhibition, % at 10 µM; Leishmania major promastigotes, resazurin fluorescence viability; 9% of 200,000 active; in the data active = inhibition above about 50%;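 note: promastigotes grown with compound for 44 hours at 28 °C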
# PMI activator: activators of human phosphomannose isomerase | 0.005% of 190,000 active | activation factor at 20 µM | purified human PMI, coupled resazurin fluorescence, 20 min; stronger effect = higher value; 1 = vehicle control, 0 substrate-free wells | P34949;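 active = activation factor of 2 or more at 20 µM, relative to plate controls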
# WT yeast gro inh: growth inhibition of WT yeast, mitochondrial fusion screen; inhibition, % at 10 µM; AID 1362; mitochondrial fusion phenotypic screen, WT strain; 2.1% of 190,000 active; in the data active = inhibition above about 58%; tested in S. cerevisiae
# Active calls of the source: *; · = no result given.
SMILES,Diaphorase act,PMI act satM6P,L major viab,PMI activator,WT yeast gro inh
CCn1c(Sc2ccc([N+](=O)[O-])cn2)nnc1-c1ccco1,1,1,10,1.1,2
O=C(Nc1ccc(N2CCOCC2)cc1)c1cccc(S(=O)(=O)N2CCCCC2)c1,0.8,0.8,98*,0.8,1
O=C(CSc1nc2ccccc2s1)N/N=C/c1ccc(C(=O)O)cc1,1,1,-5,1.1,-7
COc1ccc(NC(=O)COC(=O)CCNS(=O)(=O)c2ccccc2)cc1OC,0.9,1,0,1.1,-11
CCOC(=O)CCCCCN(Cc1ccccc1)S(=O)(=O)c1ccc([N+](=O)[O-])cc1,0.9,1.1,97*,1,12
CN(c1ccccc1C(=O)Nc1cccc([N+](=O)[O-])c1)S(C)(=O)=O,0.9,1.1,38,1,-4
CCOc1ccc(NC(=O)CN2CCC(n3cnc4cc(F)ccc43)CC2)cc1,1,0.9,45,1,13
NS(=O)(=O)c1ccc(Nc2nc(-c3ccc(O)cc3O)cs2)cc1,0.8,0.8,63*,0.8,-9
Clc1cccc(/C=N\Nc2nccs2)c1,0.8,1,1,1,36
Cc1c(NC(=O)OCCNC(=O)COc2c(Cl)cccc2Cl)sc(=S)n1C,1,1.1,1,1,4
COc1ccccc1Nc1nc2nonc2nc1N1CCCCC1C (centres undefined),0.9,1,91*,0.9,18
CC1=NN(c2ccc(C)c(C)c2)C(=O)/C1=C/c1ccc2c(c1)n(C)c(=O)n2C,0.9,0.8,97*,0.9,-12
Cc1cc(/C=N\NC(=O)CC(=O)NC2CCCCC2)c(C)n1-c1cccc(Cl)c1Cl,1,1,95*,0.9,4
COC(=O)c1ccc(SCC(=O)NC2CCCC2)c([N+](=O)[O-])c1,1,1,60*,0.9,-18
COc1ccc(/C=C/C(=O)c2c(O)cc(C)oc2=O)c(OC)c1,1,1,1,1,8
S=C1NCCc2ccccc2C1c1ccccc1 (centres undefined),1,1,0,1,21
Cc1ccc2nc(SC(C)C(=O)Nc3cccc([N+](=O)[O-])c3)[nH]c2c1 (centres undefined),0.7,0.8,56*,0.8,21
COc1cccc2cc(C(C)N(CCCN3CCOCC3)C(=O)Nc3ccccc3)oc12 (centres undefined),0.9,1,82*,1,-13
CCC(=O)N(c1ccc(C(=O)O)cc1)c1nc(-c2ccc(OC)cc2)c(C)s1,0.9,1,-7,1,-1
COc1ccc2c(c1)C=C(CN1CCN(C(C)C)C(CCO)C1)CO2 (centres undefined),0.9,1,3,0.9,9
CN1CCN(c2ccccc2NC(=O)c2cc3ccccc3o2)CC1,1,1,68*,1,-20
Cc1ccc2c(c1)cc(CN(Cc1ccc3c(c1)OCO3)C(=O)c1ccccc1)c1nnnn12,1,1.1,59*,1,8
CCOC(=O)N1CCN(CCC(=O)c2ccc(Cl)cc2)CC1,1,0.4,94*,0.4,-5
COc1ccccc1N(CC(O)COc1c(C)cc(C)cc1C)S(=O)(=O)c1ccccc1 (centres undefined),0.7,0.8,17,0.8,61*
C/C(=N\NC(=O)CNc1ccccc1)c1ccccc1,0.8,0.9,-3,0.9,-1
SMILES,Diaphorase act,PMI act satM6P,L major viab,PMI activator,WT yeast gro inh
COC(=O)c1c(C)c2c(C)cc3ccccn3c-2c1C(=O)OC,0.8,0.9,20,0.8,-4
CC(=O)N(C(C)=O)S(=O)(=O)c1ccc(N=NN2CCOCC2)cc1,0.9,1.1,28,1.2,-16
Cc1cc[n+](C(C)C(=O)c2ccc(-c3ccccc3)cc2)cc1 (centres undefined),1.1,1.1,90*,1.3,29
CCOC(=O)C1(Cc2cccc(OC)c2)CCN(Cc2ccc(OC)c(O)c2)CC1,1,0.9,85*,1,-13
COc1cc(CNCCc2ccccc2F)ccc1OCc1ccc(Cl)nc1,0.9,1,100*,1,14
COC1=CCC2([N+](=O)[O-])CN(CCO)CC1([N+](=O)[O-])C2 (centres undefined),1,1,-5,1,-8
COc1ccc(-c2nnc3n(CCc4ccccc4)c(=O)c4ccccc4n23)c(OC)c1,0.8,1,32,1.1,98*
Cc1nnc(-c2cnn(C)c2N)n1CCCN1CCOCC1,1,1,-9,1.1,-16
CC(=O)Cc1nsc(NC(=O)c2cc(-c3ccc(Cl)c(Cl)c3)oc2C)n1,1.1,1.1,2,1,1
CN1CCN(C(=O)Nc2ccc3c(c2)N(C)C(=O)c2ccccc2S3)CC1,0.9,1,98*,1,0
CCc1ccc(C(=O)Nc2cc3c(cc2Cl)OCCCO3)cc1,0.9,0.8,11,1.2,3
COc1ccc(NC(=O)N/C=C/c2ccco2)cc1,1.1,2.2*,-3,1.8,-14
CCOC(=O)c1ccc(N=c2sc(C(=O)OC)cc(=O)n2CCCN2CCOCC2)cc1,0.8,0.9,100*,1,5
O=C1c2ccccc2-c2onc3ccc(NCCCn4ccnc4)c1c23,1,0.9,100*,0.8,27
COc1cccc(NC(=O)COC(=O)CCS(=O)(=O)c2ccc(C)cc2)c1,0.8,0.9,1,0.9,19
O=C(Nc1ccccc1NS(=O)(=O)c1ccc(F)cc1)C1CCC1,1,1.1,7,1.2,-12
O=C(c1ccc(C#Cc2ccccc2)o1)N1CCN(c2ccccn2)CC1,0.8,0.9,-8,0.9,69*
CCCCCCNC1=NCCS1,1,1.1,5,1.1,-3
CC(C)CCn1c(N2CCN(Cc3ccccc3)CC2)nc2c1c(=O)[nH]c(=O)n2C,0.8,0.9,-3,0.9,·
Cc1ccc(C)c(S(=O)(=O)N=Nc2c(O)[nH]c3ccccc23)c1,1.1,2.1*,-1,1.8,-15
CC(C)C(O)(C#CCN1CCCCCC1)c1ccccc1 (centres undefined),0.9,1,83*,1,-12
CC1CCCN(S(=O)(=O)c2ccc(S(=O)(=O)N3CCCN(Cc4ccccc4)C3)cc2)C1 (centres undefined),0.9,1.1,·,1.1,·
COc1ccc(Cn2ccnc2)cc1[N+](=O)[O-],0.9,1,-1,1,3
Cc1cccc(C2c3[nH]c4ccccc4c3CCN2C(=O)c2noc3c2CCCC3)n1 (centres undefined),0.6,0.8,42,0.9,60*
